ChEMBL document CHEMBL4814064, “Azetidinimines as a novel series of non-covalent broad-spectrum inhibitors of β-lactamases with submicromolar activities against carbapenemases KPC-2 (class A), NDM-1 (class B) and OXA-48 (class D)” (Eur J Med Chem, 2021)

Tests used:
Bacteria [1] = assay: Inhibition of OXA-48 (unknown origin) expressed in Escherichia coli BL21 (DE3) at 10 uM incubated for 3 mins by spectrophotometric analysis relative to control
How it was run: (§1)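 OXA-48 at 5.8 nM (His-tagged, expressed in BL21(DE3), purified in K2SO4 buffers) in 100 mM phosphate pH 7 plus 50 mM NaHCO3. Inhibitor preincubated 3 min; substrate 100 µM imipenem; initial velocities at 297 nm, 600 s, 25 °C. Seven inhibitor concentrations in triplicate give IC50, converted to Ki by Cheng–Prusoff; percent inhibition at 10 µM.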

[2] = target: Class A carbapenemase KPC-2 (Escherichia coli) (UniProt A8DS27); assay: Inhibition of KPC-2 (unknown origin) expressed in Escherichia coli BL21 (DE3) at 10 uM incubated for 3 mins by spectrophotometric analysis relative to control
How it was run: (§2)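 Preincubated 3 min with inhibitor in 100 mM phosphate pH 7. Imipenem 100 µM; hydrolysis followed at 297 nm for 600 s at 25 °C. IC50 from seven concentrations in triplicate; Ki by Cheng–Prusoff. Percent inhibition read at 10 µM.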

Bacteria [3] = assay: Inhibition of NDM-1 (unknown origin) expressed in Escherichia coli BL21 (DE3) at 10 uM incubated for 3 mins by spectrophotometric analysis relative to control
How it was run: (§3)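 NDM-1 (1 nM, His-tagged, expressed in E. coli BL21(DE3) with 1 mM IPTG for 3 h at 37 °C, purified, kept with 50 µM ZnSO4). Run in 100 mM phosphate pH 7 with 50 µM ZnSO4, 3 min enzyme–inhibitor preincubation, then 100 µM imipenem. Initial rates at 297 nm over 600 s, 25 °C. Triplicate seven-point IC50 converted to Ki (Cheng–Prusoff); percent inhibition at 10 µM.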

[4] = target: Class A carbapenemase KPC-2 (Escherichia coli, UniProt A8DS27); assay: Inhibition of KPC-2 (unknown origin) expressed in Escherichia coli BL21 (DE3) incubated for 3 mins by spectrophotometric analysis; how it was run: as §2
[5] = Inhibition of NDM-1 (unknown origin) expressed in Escherichia coli BL21 (DE3) incubated for 3 mins by spectrophotometric analysis; design: species or system Bacteria; how it was run: as §3
[6] = Inhibition of OXA-48 (unknown origin) expressed in Escherichia coli BL21 (DE3) incubated for 3 mins by spectrophotometric analysis; design: species or system Bacteria; how it was run: as §1

| SMILES | inhibition (Bacteria [1]) | inhibition [2] | inhibition (Bacteria [3]) | Ki ([4]; read-out: Ki) | Ki [4] | IC50 [5] | Ki ([5]; read-out: Ki) | Ki [5] | Ki [6] | Ki ([6]; read-out: Ki) |
| --- | --- | --- | --- | --- | --- | --- | --- | --- | --- | --- |
| COc1cccc(N2/C(=N/c3ccccc3)CC2c2ccccc2)c1 (racemic) | 28% | > 50% | > 50% | 3.6 µM |  |  | 0.65 µM |  |  |  |
| OCc1ccc(N2/C(=N/c3ccc(I)cc3)CC2c2ccc(Cl)cc2Cl)cc1 (racemic) |  | > 50% | > 50% | 3.89 µM |  |  | 1.3 µM |  | Not Active |  |
| COc1ccc(N2/C(=N/c3ccc(Br)cc3)CC2c2ccc(Cl)cc2Cl)cc1 (racemic) | 46% | 30% | > 50% |  |  |  | 0.58 µM |  |  |  |
| Ic1ccc(N2/C(=N/c3ccccc3)CC2c2ccccc2)cc1 (racemic) |  |  | > 50% |  |  |  | 1.9 µM |  |  |  |
| c1ccc(/N=C2\CC(c3ccccc3)N2c2ccccc2)cc1 (racemic) | > 50% | > 50% | > 50% | 2.41 µM |  |  | 4.62 µM |  |  | 0.8 µM |
| c1ccc(/N=C2\CC(c3ccccc3)N2c2ccc3c(c2)OCO3)cc1 (racemic) |  |  | > 50% |  | Not Active |  | 2.39 µM |  | Not Active |  |
| O=C(O)c1ccc(N2/C(=N/c3ccc(I)cc3)CC2c2ccc(Cl)cc2Cl)cc1 (racemic) |  | > 50% | > 50% | 4.15 µM |  |  | 0.035 µM |  | Not Active |  |
| c1ccc(/N=C2\CC(c3ccccc3)N2c2ccc3c(c2)OCCO3)cc1 (racemic) | 37% | > 50% | > 50% | 3.6 µM |  |  | 0.73 µM |  |  |  |
| c1ccc(COc2ccc(N3/C(=N/c4ccccc4)CC3c3ccccc3)cc2)cc1 (racemic) | 31% | > 50% | > 50% | 1.15 µM |  |  | 0.2 µM |  |  |  |
| CCOc1ccc(N2/C(=N/c3ccc(OC)cc3)CC2c2ccc3ccccc3c2)cc1 (racemic) | > 50% | > 50% | > 50% | 1.81 µM |  |  | 0.27 µM |  |  | 0.84 µM |
| COc1ccc(N2/C(=N/c3ccc(C(F)(F)F)cc3)CC2c2ccc(Cl)cc2Cl)cc1 (racemic) | > 50% | > 50% | > 50% | 6.04 µM |  |  | 0.37 µM |  |  | 0.64 µM |
| CSc1ccc(N2/C(=N/c3ccccc3)CC2c2ccccc2)cc1 (racemic) |  | 50% | > 50% |  |  |  | < 0.5 µM |  | Not Active |  |
| COc1ccc(N2/C(=N/c3ccccc3)CC2c2ccccc2)cc1OC (racemic) |  |  | > 50% |  | Not Active |  | 2.4 µM |  | Not Active |  |
| COc1ccc(N2/C(=N/c3ccc(I)cc3)CC2c2cc(Cl)cc(Cl)c2)cc1 (racemic) | > 50% | 42% | > 50% |  |  |  | 2.04 µM |  |  | 0.53 µM |
| CCOc1ccc(N2/C(=N/c3ccc(I)cc3)CC2c2ccc3ccccc3c2)cc1 (racemic) | > 50% | > 50% | > 50% | 1.84 µM |  |  | 0.25 µM |  |  | 0.7 µM |
| COc1cc(N2/C(=N/c3ccccc3)CC2c2ccccc2)cc(OC)c1OC (racemic) |  |  |  |  | Not Active |  |  | Not Active | Not Active |  |
| Oc1ccc(N2/C(=N/c3ccccc3)CC2c2ccccc2)cc1 (racemic) | 26% | 45% | > 50% |  |  |  | 0.36 µM |  |  |  |

Further lines, with some results ahead:

| inhibition (Bacteria [1]) | inhibition [2] | inhibition (Bacteria [3]) | Ki ([4]; read-out: Ki) | Ki [4] | IC50 [5] | SMILES | Ki ([5]; read-out: Ki) | Ki [5] | Ki [6] | Ki ([6]; read-out: Ki) |
| --- | --- | --- | --- | --- | --- | --- | --- | --- | --- | --- |
| 27% | > 50% | > 50% | 1.93 µM |  |  | COc1ccc(N2/C(=N/c3ccc(Cl)cc3)CC2c2ccc(Cl)cc2)cc1 (racemic) | 0.24 µM |  |  |  |
|  |  |  |  | Not Active |  | COc1ccc(N2/C(=N/c3ccccc3)CC2c2ccc(F)cc2)cc1 (racemic) |  | Not Active |  |  |
| > 50% | > 50% | > 50% | 6.49 µM |  |  | COc1ccc(N2/C(=N/c3ccc(I)cc3)CC2c2ccc(F)cc2)cc1 (racemic) | 0.5 µM |  |  | 0.45 µM |
| > 50% | > 50% | > 50% | 1.77 µM |  |  | COc1ccc(N2/C(=N/c3ccc(I)cc3)CC2c2ccc(Cl)cc2)cc1 (racemic) | 0.33 µM |  |  | 0.83 µM |
| 18% | > 50% | > 50% | 3.94 µM |  |  | COc1ccc(N2/C(=N/c3ccc(Cl)cc3)CC2c2ccc3ccccc3c2)cc1 (racemic) | 0.73 µM |  |  |  |
|  |  |  |  | Not Active |  | COc1ccc(N2/C(=N/c3ccccc3)CC2c2cccnc2)cc1 (racemic) |  | Not Active | Not Active |  |
| 33% | > 50% | > 50% | 0.73 µM |  |  | COc1ccc(N2/C(=N/c3ccccc3)CC2c2ccc(I)cc2)cc1 (racemic) | 0.49 µM |  |  |  |
|  |  | > 50% |  |  |  | CCOc1ccc(N2/C(=N/c3ccccc3)CC2c2ccc3ccccc3c2)cc1 (racemic) | 2.4 µM |  |  |  |
| > 50% | > 50% | > 50% | 2.2 µM |  |  | COc1ccc(N2/C(=N/c3ccccc3)CC2c2ccc3ccccc3c2)cc1 (racemic) | 1 µM |  |  | 1.3 µM |
| 31% |  | > 50% |  | Not Active |  | COc1ccc(/N=C2\CC(c3ccc(Cl)cc3)N2c2ccc(OC)cc2)cc1 (racemic) | 0.86 µM |  |  |  |
| 32% | > 50% | > 50% | 2.36 µM |  |  | COc1ccc(N2/C(=N/c3ccc(C(F)(F)F)cc3)CC2c2ccc(Cl)cc2)cc1 (racemic) | 0.32 µM |  |  |  |
| > 50% | > 50% | > 50% | 5.23 µM |  |  | COc1ccc(N2/C(=N/c3ccc(Br)cc3)CC2c2ccc3ccccc3c2)cc1 (racemic) | 0.52 µM |  |  | 0.39 µM |
| 20% | > 50% | > 50% | 1.4 µM |  |  | COc1ccc(N2/C(=N/c3ccccc3)CC2c2cc(Cl)cc(Cl)c2)cc1 (racemic) | 1 µM |  |  |  |
| > 50% | > 50% | > 50% | 1.58 µM |  |  | COc1ccc(N2/C(=N/c3ccc(I)cc3)CC2c2ccc3ccccc3c2)cc1 (racemic) | 0.23 µM |  |  | 0.85 µM |
| 45% | > 50% | > 50% | 1.4 µM |  |  | CCOc1ccc(N2/C(=N/c3ccccc3)CC2c2ccccc2)cc1 (racemic) | 1 µM |  |  |  |
|  |  | > 50% |  | Not Active |  | COc1ccc(N2/C(=N/c3ccccc3)CC2c2ccc(Cl)cc2)cc1 (racemic) | 1 µM |  | Not Active |  |
| > 50% | > 50% | > 50% | 1.55 µM |  |  | COc1ccc(N2/C(=N/c3ccc(Br)cc3)CC2c2ccc(Cl)cc2)cc1 (racemic) | 0.3 µM |  |  | 0.84 µM |
| 30% | > 50% | > 50% | 1.96 µM |  |  | CCOc1ccc(N2/C(=N/c3ccc(Cl)cc3)CC2c2ccc3ccccc3c2)cc1 (racemic) | 0.27 µM |  |  |  |
|  |  | 95% |  |  | < 5 µM | COc1ccc(N2/C(=N/c3ccccc3)C[C@@H]2c2ccccc2)cc1 |  |  |  |  |
|  |  | 95% |  |  | < 5 µM | COc1ccc(N2/C(=N/c3ccccc3)C[C@H]2c2ccccc2)cc1 |  |  |  |  |
|  |  | > 50% |  | Not Active |  | COc1ccc(C2C/C(=N\c3ccccc3)N2c2ccc(OC)cc2)cc1 (racemic) | 2.4 µM |  | Not Active |  |
| > 50% | > 50% | > 50% | 5.66 µM |  |  | COc1ccc(N2/C(=N/c3ccc(I)cc3)CC2c2ccc(I)cc2)cc1 (racemic) | 0.37 µM |  |  | 0.51 µM |
|  | > 50% | 90% | 3.6 µM |  |  | COc1ccc(N2/C(=N/c3ccccc3)CC2c2ccccc2)cc1 (racemic) | 1 µM |  | Not Active |  |
